# Screening results as filed in PubChem BioAssay.
# PfM18AAP inh: blocks P. falciparum M18 aspartyl aminopeptidase | recombinant PfM18AAP, H-Glu-NHMec fluorogenic cleavage | inhibition, % at 7.35 µM | actives 1.2% (n = 290,000);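 active = inhibition above the campaign mean inhibition over all tested compounds plus 3 SD, cut at about 28% in these data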;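 note: 0% = plate median of test compound wells and 100% = 2 mM ZnCl2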
# ALR inh: blocks human ALR sulfhydryl oxidase activity | P55789 | inhibition, % (concentration not given with the values) | AID 485317 | purified ALR, DTT oxidation, H2O2 HRP-luminol luminescence | actives 3.8% (n = 290,000);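 active = mean replicate inhibition above about 79%, with every replicate also reaching it, limit read from the data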
# FAS TE block: blocks the thioesterase domain of human fatty acid synthase; AID 602261; recombinant FAS-TE, OMFH fluorogenic substrate, fluorescence endpoint; actives 0.67% (n = 360,000); inhibition, % at 15 µM;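 active = compounds whose normalised, plate-corrected inhibition of enzyme fluorescence in the single-dose primary screen is 50% or more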;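 note: 0% = DMSO with enzyme and 100% = substrate without enzyme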
# HDAC3 inh: blocks human histone deacetylase 3. recombinant HDAC3, fluorogenic peptide/trypsin coupled, fluorescence. inhibition, % at 8.3 µM. actives 0.15% (n = 320,000). AID 2718; in the data active = inhibition above about 26%, passing the limit was not always enough
# UCH37 inh: blocks the human deubiquitinase UCH37; purified proteasome/UCH37, Ub-AMC cleavage fluorescence; actives 0.33% (n = 330,000); Q9Y5K5; inhibition, % (test concentration not listed);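 active = mean inhibition over replicate wells above about 20%, limit read from the data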;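 note: 0% = compound-free wells with enzyme and 100% = wells lacking proteasome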
#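 assay system = human UCH37 enzyme supplied as purified proteasome complex | amount = proteasome at 0.15 nM in the dispensed enzyme solution | schedule = 30 min compound-proteasome preincubation then 25 min substrate reaction, room temperature | measured by = fluorescence, ex 355 nm, em 460 nm | benchmarks = no-proteasome wells (full inhibition) and compound-free wells (no inhibition)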
# Rtt109 Vps75: blocks Candida albicans Rtt109/Vps75 acetyltransferase activity; Q5AAJ8; purified Rtt109/Vps75, ThioGlo CoA-SH fluorescence, 4 h; inhibition, % at 34.9 µM; actives 0.16% (n = 330,000); AID 540336;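 active = inhibition of at least 50% in every replicate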
# FAS-TE inh conf: confirmation of human fatty acid synthase thioesterase inhibitors; shares compounds with FAS TE block; recombinant FAS-TE, OMFH fluorogenic substrate, fluorescence; inhibition, % at 15 µM; actives 45% (n = 2,300); AID 624325;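 active = compounds inhibiting the enzyme by at least 50% at 15 µM in any one of the replicates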;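 note: 0% = enzyme with DMSO only and 100% = wells lacking enzyme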
# Active calls of the source: *; ? = inconclusive; nt = no result shown. An excerpt weighted towards active compounds, which were near 4.6% of everything screened.
SMILES,PfM18AAP inh,ALR inh,FAS TE block,HDAC3 inh,UCH37 inh,Rtt109 Vps75,FAS-TE inh conf
Cc1ccsc1C=NNC(=O)CNC(=O)c1c(F)cccc1Cl,nt,nt,nt,nt,6,nt,nt
O=C(Nc1ccccc1)c1ccc(Nc2c([N+](=O)[O-])cc([N+](=O)[O-])c3ccccc23)cc1,-4,-13,69*,5,nt,10,38
Cc1ccc(C(=O)Nc2c(C(=O)N3CCOCC3)cnn2-c2ccccc2)cc1,-3,7,3,-5,-3,10,nt
CC(C)c1c(O)nc(SCc2ccccc2)[nH]c1=O,2,-47,-4,-1,2,-4,nt
CCNc1ccc(C(=O)N/N=C/c2c(C)nn(-c3ccccc3)c2N2CCCC2)cc1[N+](=O)[O-],-4,0,70*,6,nt,-5,22
CC(CC(=O)NC1CCCC1)=NNC(=O)Cc1cccs1,nt,nt,nt,nt,3,nt,nt
COc1cccc(-c2c(C(=O)NN=Cc3sccc3C)nnn2-c2nonc2N)c1,nt,nt,nt,nt,0,nt,nt
COc1cc(C=c2sc3n(c2=O)C(c2ccccc2)C(c2ccccc2)=NN=3)ccc1O (stereo unspecified),nt,nt,nt,nt,-4,nt,nt
CCOC(=O)c1c(CC(C)C)csc1N=CC1=C(O)CCCC1=O,nt,nt,nt,nt,-26,nt,nt
Cc1onc(-c2ccccc2)c1C(=O)n1nnc2ccccc21,-7,13,52*,5,5,-6,51*
Cc1cc(NC(=O)COC(=O)c2cc([N+](=O)[O-])ccc2N2CCOCC2)ccc1Br,nt,-5,79*,0,4,-8,80*
O=C(O)c1ccc(NN=C/C=C/c2ccccc2[N+](=O)[O-])cc1,nt,nt,nt,nt,8,nt,nt
Cc1cc(C)cc(NC(=S)N=Nc2c(O)n(C)c3ccc(S(=O)(=O)N4CCOCC4)cc23)c1,-6,-9,61*,-2,6,2,6
Cc1ccc(C(=O)NCC(=O)OC(C)C(=O)Nc2ccccc2[N+](=O)[O-])s1 (stereo unspecified),nt,-4,-5,-5,3,-3,nt
COc1ccc(C2c3[nH]c4ccccc4c3C[C@H]3C(=O)N(c4ccccc4C(=O)N4CCC(C(=O)O)CC4)C(=O)N23)cc1 (stereo partly specified),2,10,-6,-1,4,5,nt
Cc1nc2ccc([N+](=O)[O-])cc2c(=O)n1Cc1cccc(F)c1,1,-18,41,nt,7,-2,nt
O=C(c1ccc(Cl)cc1)[C@@H]1[C@@H]2C(=O)N(c3ccccc3)C(=O)[C@@H]2C2c3ccccc3C=NN21 (stereo partly specified),2,-6,52*,-2,4,5,35
CC(C)(C)C(=O)N1CCN(c2ccc([N+](=O)[O-])c(-n3nc(-c4ccccc4)c4ccccc4c3=O)c2)CC1,4,nt,74*,nt,1,4,9
CC(=O)N1CCN(c2ccccc2NC(=O)c2ccc(-c3cccc([N+](=O)[O-])c3)o2)CC1,-1,-4,66*,-2,6,3,42*
CC(=O)N/C(N)=N/c1nc(=O)c2ccccc2s1,0,9,-6,-2,-3,3,nt
COc1ccccc1N(C(=O)c1cncc(Br)c1)c1nc(-c2ccc(C)cc2)cs1,2,-4,56*,5,1,-6,9
COc1cc(C=NNC(=O)c2cccc([N+](=O)[O-])c2)cc(OC)c1O,nt,nt,nt,nt,9,nt,nt
Cc1cc(C)c(-c2csc(NC(=O)c3cc([N+](=O)[O-])ccc3N3CCOCC3)n2)c(C)c1,2,-10,65*,8,3,1,33
CC(=O)OCCCNc1cc(Sc2nc3ccccc3s2)c2nonc2c1[N+](=O)[O-],-10,-26,82*,-1,nt,2,67*
COc1ccc(C=Nn2cnnc2SCc2ccccc2)cc1,nt,nt,nt,nt,6,nt,nt
SMILES,PfM18AAP inh,ALR inh,FAS TE block,HDAC3 inh,UCH37 inh,Rtt109 Vps75,FAS-TE inh conf
CC(C)(C)c1ccc(C(=O)N/C(=C\c2cccc([N+](=O)[O-])c2)C(=O)Nc2cccc(C(=O)O)c2)cc1,4,1,83*,-1,4,-2,88*
NC(=S)NN=C1CC(n2nnn(-c3cccc(Cl)c3)c2=S)C2COC1O2 (stereo unspecified),nt,nt,nt,nt,3,nt,nt
CC(C)c1ccccc1NC(=O)COC(=O)c1cc([N+](=O)[O-])ccc1N1CCOCC1,nt,-7,74*,3,7,7,65*
c1ccc(NCCc2ccccn2)cc1,nt,nt,-8,nt,5,3,nt
CC(OC(=O)c1ccc(Cl)c([N+](=O)[O-])c1)C(=O)N1CCN(Cc2ccccc2)CC1 (stereo unspecified),nt,-1,73*,1,3,3,54*
COc1ccccc1NC(=O)COC(=O)c1cc([N+](=O)[O-])ccc1N1CCCC1,nt,nt,70*,13,5,0,63*
COC(=O)Nc1ccc2c(c1)OCO2,10,nt,-7,-4,1,-2,nt
COc1ccccc1/C=C(\NC(=O)c1ccc(OC)c(OC)c1)C(=O)Nc1ccc([N+](=O)[O-])cc1,0,-6,86*,-5,5,-6,18
Cc1ccc(C=NNC(=O)c2cc(OCC(F)(F)F)ccc2OCC(F)(F)F)cc1,nt,nt,nt,nt,4,nt,nt
Cc1ccc(S(=O)(=O)N2CCN(CC(=O)NN=Cc3ccc(C)o3)CC2)cc1,nt,nt,nt,nt,5,nt,nt
CCOc1ccc(Br)cc1C(=O)NN=Cc1ccccn1,nt,nt,nt,nt,3,nt,nt
Cc1ccc(NC(=S)N(Cc2cccs2)Cc2cc3cc(C)ccc3[nH]c2=O)cc1,-6,-11,72*,4,4,3,29
COc1ccc(C=NNC(=O)C(=O)NCc2cccnc2)cc1,nt,nt,nt,nt,4,nt,nt
COC(=O)c1ccc(S(=O)(=O)N2CCN(C(c3ccccc3)c3ccccc3)CC2)n1C,4,-6,55*,6,6,-6,7
CCCCOc1ccc(C(=O)N/C(=C\c2ccc([N+](=O)[O-])cc2)C(=O)OCc2ccco2)cc1,-7,-4,60*,?,3,1,40
CCOc1ccc(N=C2NN=C(c3cc(C)n(CC4CCCO4)c3C)CS2)cc1 (stereo unspecified),10,nt,-49,-1,5,-6,nt
COc1ccc(C(=O)N/C(=C/c2cccc3ccccc23)C(=O)NCCc2c[nH]c3ccccc23)cc1OC,0,-1,61*,10,-1,-1,7
CC12C(=O)N(c3ccc(OC(=O)c4ccco4)cc3)C(=O)C1C1c3ccccc3C2c2ccccc21 (stereo unspecified),-3,0,60*,15,6,-3,28
Cc1ccc(S(=O)(=O)N(C(=O)c2ccncc2)c2ccc(OC(=O)c3ccncc3)c3ccccc23)cc1,1,-24,57*,?,-2,-3,5
